Measured values taken from PMC8264940 (ACS Omega, 2021).
Counter-ions that a name gives are not always drawn.

What was measured:
SD rats = test: Acute toxicological study; assay type: in vivo, rat
ZDF rats = test: Antidiabetic study, HbA1c in ZDF rats; assay type: in vivo, rat; conditions: for HbA1c-lowering / antidiabetic effect (in words): repeated oral dosing BID, ZDF rats aged 11 to 13 weeks
Procedure, shortened: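 Male ZDF rats, 11 weeks old, allocated by HbA1c, fasting blood glucose and body weight. Test compound or metformin suspended in 5% gum Arabic, given orally twice daily and dosed on the latest body weight for 6 weeks. Body weight and food intake monitored. HbA1c measured by analyser, expressed as change from baseline; mean ± SE, n = 16 or 8; compared with vehicle group.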

[1] = test system: NaCT-expressing CHO cells; test: TCA cycle activation assay; assay type: cell-based
Procedure, shortened: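 Stably transfected CHO-K1 cells express NaCT (pME18S, then pcDNA3.1(+) vectors); control CHO cells carry vector without the NaCT gene. Cells take up [1,5-14C]citric acid. TCA cycle activation is read as the reduction in residual intracellular radioactivity as the citrate is metabolised. Run with and without antimycin A (complex III inhibitor).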

[2] = Plasma pharmacokinetic study in SD rats; conditions: rat, in vivo
Procedure, shortened: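 Male SD rats, 6–7 weeks old; test compound given as oral suspension by body weight, two animals per compound. Tail-vein blood was collected. Plasma was mixed with 10-fold acetonitrile–methanol (1:1), centrifuged, and the supernatant analysed by LC-ESI-MS/MS (C18 column, ammonium acetate/acetonitrile gradient, negative-ion selected reaction monitoring). Plasma detection limit 0.01 μg/mL.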

Tissue distribution = assay type: in vivo, rat; conditions: 2 h after 10 mg/kg p.o., SD rats, mean of 2 animals; detection limit 0.04 μg/g
Procedure, shortened: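 Male SD rats, 6–7 weeks old, given test compound as oral suspension, two animals per compound; values are means of 2. Liver and brain homogenates and plasma were mixed with 10-fold acetonitrile–methanol (1:1), centrifuged, and supernatants analysed by LC-ESI-MS/MS in negative-ion SRM mode. Detection limits 0.01 μg/mL (plasma) and 0.04 μg/g (liver, brain).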

HepG2 cells = test: Oxygen consumption rate; assay type: cell-based, human; conditions: in the presence of oligomycin, P < 0.01 vs DMSO

In the case of N#Cc1[nH]nnc1-c1cccc(OCc2cc(C(F)(F)F)ccc2C(F)(F)F)c1 [Compound 3a, 5-{3-[2,5-Bis(trifluoromethyl)benzyloxy]phenyl}-3H-[1,2,3]triazole-4-carbonitrile], the Deaths (SD rats; 300 mg/kg single dose, after hyperthermia and hyperglycemia) is reported as “one of three”.
With N#Cc1[nH]nnc1-c1cccc(-c2cc(F)cc(C(F)(F)F)c2)c1 [Compound 3b, 5-(3′-Fluoro-5′-trifluoromethyl-[1,1-biphenyl]-3-yl)-3H-[1,2,3]triazole-4-carbonitrile] the “Doses elevating rectal temperature” value (SD rats; single dose, SD rats, 8 h after dosing) was “no elevation of rectal temperature was observed” and the “HbA1c-lowering / antidiabetic effect (in words)” value (ZDF rats) was “remarkable antidiabetic effect”.
For N#Cc1[nH]nnc1-c1cc(Cl)cc(/C=C/c2cccc(C(F)(F)F)c2)c1 [Compound 3c, (E)-5-(3-Chloro-5-(3-(trifluoromethyl)styryl)phenyl)-3H-1,2,3-triazole-4-carbonitrile], the “In vitro activity relative to compound 1” value ([1]; EC50 of the TCA activation) was “one-third”, the “HbA1c-lowering / antidiabetic effect (in words)” value (ZDF rats) was “significant HbA1c lowering effect” and the “Metabolite finding in PK study” value [2] was “a metabolite implying the possibility of future adverse effects was found”.
In the case of N#Cc1[nH]nnc1-c1csc(-c2ccc(Cl)cc2)n1 [Compound 3d, 5-[2-(4-Chlorophenyl)-thiazol-4-yl]-3H-[1,2,3]triazole-4-carbonitrile], the “Brain distribution, concentration” value (Tissue distribution) is reported as “indetectable” and the “HbA1c-lowering / antidiabetic effect (in words)” value (ZDF rats) is reported as “prominent”.
With Cc1sc(-c2ccc(C(F)(F)F)cc2)nc1-c1nn(C)nc1C#N [Compound 4, 2-Methyl-5-{5-methyl-2-[4-(trifluoromethyl)phenyl]thiazol-4-yl}-2H-1,2,3-triazole-4-carbonitrile] the “Activation of the TCA cycle (in words)” value [1] was “did not occur”.
For O=[N+]([O-])c1ccc(O)c([N+](=O)[O-])c1 [DNP, 2,4-dinitrophenol], the “Concentration significantly increasing OCR” value (HepG2 cells) was 40 µM.
With N#CC(C#N)=NNc1ccc(OC(F)(F)F)cc1 [FCCP, Carbonyl cyanide p-trifluoromethoxyphenylhydrazone] the “Concentration significantly increasing OCR” value (HepG2 cells) was 0.25 µM.
With CN(C)C(=N)N=C(N)N [metformin, 1,1-Dimethyl biguanide (metformin) hydrochloride, reference compound] the “Effect on HbA1c, monotherapy (in words)” value (ZDF rats; 100 mg/kg/day alone, 6-week, ZDF rats) was “no effect”.
With N[C@@H](CC(=O)N1CCn2c(nnc2C(F)(F)F)C1)Cc1cc(F)c(F)cc1F [sitagliptin, Sitagliptin phosphate hydrate, reference compound] the “Reduction of HbA1c change from the vehicle value” (ZDF rats; monotherapy 10 mg/kg/day, 6-week, vehicle 2.97% points) was 11.4%.
